The source made the active and inactive calls. The rule behind the calls is not given here.
Assays:
INS1 [1] = assay: Cytoprotective activity in endoplasmic reticulum stressed rat INS-1 cells assessed as rescue from tunicamycin-mediated reduction in cell viability at 40 uM after 72 hrs by CellTiter-Glo assay relative to control; format: functional
Outline: (§1)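 INS-1 cells seeded at 3 × 10³/well and exposed for 72 h to Tm 0.1 μg/ml plus compound. Viability measured as ATP by CellTiter-Glo. Tm alone was set to 0% and DMSO without Tm to 100% rescue. Values are the mean of three experiments. EC50 was derived for survival.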

INS1 [2] = assay: Cytoprotective activity in endoplasmic reticulum stressed rat INS-1 cells assessed as rescue from tunicamycin-mediated reduction in cell survival after 72 hrs by CellTiter-Glo assay; conditions: INS1, 72 h
[3] = Inhibition of endoplasmic reticulum stress-mediated upregulation of CHOP mRNA expression in tunicamycin-treated rat INS-1 cells at 20 uM after 2 to 8 hrs by qRT-PCR method; format: functional, cell-based; conditions: INS1
INS1 [4] = assay: Cytoprotective activity in endoplasmic reticulum stressed rat INS-1 cells assessed as rescue from tunicamycin-mediated reduction in cell viability at 10 uM after 72 hrs by CellTiter-Glo assay relative to control; format: functional; outline: as §1
HEK293 [5] = assay: Inhibition of endoplasmic reticulum stress-mediated upregulation of CHOP gene expression in tunicamycin-treated HEK293 cells after 24 hrs by bright-glo luciferase reporter gene assay; format: functional, cell-based; conditions: Homo sapiens, HEK293, 24 h
Outline: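 HEK293 cells stably carrying a CHOP promoter-luciferase reporter were seeded at 7 × 10³/well and incubated 16 h. Compound at indicated concentrations and Tm 1 μg/mL were added, and luciferase read by Bright-Glo 24 h later. IC50 determined for CHOP-Luc inhibition.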

INS1 [6] = assay: Cytoprotective activity in endoplasmic reticulum stressed rat INS-1 cells assessed as rescue from tunicamycin-mediated reduction in cell viability at 5 uM after 72 hrs by CellTiter-Glo assay relative to control; format: functional; outline: as §1
INS1 [7] = assay: Cytoprotective activity in endoplasmic reticulum stressed rat INS-1 cells assessed as rescue from tunicamycin-mediated reduction in cell viability at 20 uM after 72 hrs by CellTiter-Glo assay relative to control; format: functional; outline: as §1
[8] = Inhibition of endoplasmic reticulum stress-mediated upregulation of CHOP mRNA expression in tunicamycin-treated rat INS-1 cells at 5 to 20 uM after 8 hrs by qRT-PCR method; format: functional, cell-based; conditions: INS1
Outline: (§2)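 INS-1 cells seeded at 4 × 10⁵/well and treated with Tm 0.1 μg/ml plus compound, either for 8 h at indicated concentrations or for indicated times at 10 μM. CHOP mRNA was measured by qRT-PCR with rat primers, normalized to rat cyclophilin A, and reported as fold change.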

[9] = Inhibition of endoplasmic reticulum stress-mediated upregulation of CHOP mRNA expression in tunicamycin-treated rat INS-1 cells at 10 uM after 2 to 8 hrs by qRT-PCR method; format: functional, cell-based; conditions: INS1; outline: as §2
HEK293 [10] = assay: Inhibition of endoplasmic reticulum stress-mediated upregulation of CHOP mRNA expression in tunicamycin-treated HEK293 cells after 2 to 8 hrs by qRT-PCR method; format: functional, cell-based; conditions: Homo sapiens
Outline: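 HEK293 cells seeded at 4 × 10⁵/well and treated with Tm 1 μg/ml plus 20 μM compound or DMSO for the indicated times. CHOP mRNA was measured by qRT-PCR (2 μg RNA reverse transcribed), normalized to human cyclophilin A, and reported as fold change. Means ± SD of triplicates.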

Cc1cccc(C)c1NC(=O)c1nnn(-c2ccc(Cl)cc2)c1C
%max (INS1 [1]): 57% | EC50 (INS1 [2]): 5.2 µM

CCc1cccc(C)c1NC(=O)c1nnn(-c2cccc(Cl)c2C)c1C
inhibition [3]: Active | %max (INS1 [4]): 97%

CCc1ccc(-n2nnc(C(=O)Nc3ccccc3CC)c2C)cc1
%max (INS1 [4]): 91% | EC50 (INS1 [2]): 4.2 µM

Cc1c(C(=O)Nc2ccccc2)nnn1-c1ccccc1F
IC50 (HEK293 [5]): 1.1 µM | %max (INS1 [1]): 31% | EC50 (INS1 [2]): 23 µM

Cc1ccc(-n2nnc(C(=O)Nc3cccc(Cl)c3C)c2C)c(C)c1
%max (INS1 [4]): 92% | EC50 (INS1 [2]): 2.5 µM

CCc1ccc(-n2nnc(C(=O)Nc3ccc(OC)cc3)c2C)cc1
%max (INS1 [6]): 21%

Cc1ccc(-n2nnc(C(=O)Nc3ccccc3C)c2C)cc1C
%max (INS1 [4]): 56% | EC50 (INS1 [2]): 3.1 µM

Cc1c(C(=O)Nc2ccccc2F)nnn1-c1ccc(C(C)C)cc1
IC50 (HEK293 [5]): 0.035 µM | %max (INS1 [6]): 29% | EC50 (INS1 [2]): 2.1 µM

CCc1cccc(C)c1NC(=O)c1nnn(-c2ccc(OC)cc2)c1C
%max (INS1 [7]): 39%

Cc1c(C(=O)Nc2ccccc2)nnn1-c1ccccc1
%max (INS1 [7]): 12% | IC50 (HEK293 [5]): 1.5 µM | EC50 (INS1 [2]): 9.5 µM

CCc1cccc(C)c1NC(=O)c1nnn(-c2ccc(F)cc2)c1C
%max (INS1 [7]): 28%

CCc1ccc(-n2nnc(C(=O)Nc3c(C)cccc3C)c2C)cc1
%max (INS1 [7]): 80% | EC50 (INS1 [2]): 4.6 µM

CCc1cccc(C)c1NC(=O)c1nnn(-c2ccccc2)c1C
%max (INS1 [1]): 36% | EC50 (INS1 [2]): 5.8 µM

Cc1cccc(C)c1NC(=O)c1nnn(-c2cccc(Cl)c2C)c1C
%max (INS1 [1]): 88% | EC50 (INS1 [2]): 9 µM

CCc1ccc(-n2nnc(C(=O)Nc3ccccc3C)c2C)cc1
%max (INS1 [4]): 62% | EC50 (INS1 [2]): 3.2 µM

CCc1ccc(-n2nnc(C(=O)Nc3ccccc3Cl)c2C)cc1
%max (INS1 [6]): 19% | EC50 (INS1 [2]): 0.6 µM

Cc1c(Cl)cccc1NC(=O)c1nnn(-c2ccccc2F)c1C
%max (INS1 [7]): 92% | EC50 (INS1 [2]): 6.5 µM

CCc1ccc(-n2nnc(C(=O)Nc3ccc(NC(C)=O)cc3)c2C)cc1
%max (INS1 [4]): 15%

CCc1ccc(-n2nnc(C(=O)Nc3ccc(C(=O)O)cc3)c2C)cc1
%max (INS1 [4]): 0% | inhibition [8]: inactive

CCc1ccc(-n2nnc(C(=O)Nc3cccc(OC)c3)c2C)cc1
%max (INS1 [4]): 31% | EC50 (INS1 [2]): 3.7 µM

Cc1c(C(=O)Nc2ccc(F)cc2)nnn1-c1ccc(C(C)C)cc1
%max (INS1 [4]): 29% | EC50 (INS1 [2]): 3.5 µM

CCc1ccc(-n2nnc(C(=O)Nc3ccc(Cl)cc3Cl)c2C)cc1
%max (INS1 [4]): 12%

Cc1cccc(C)c1NC(=O)c1nnn(-c2ccccc2F)c1C
%max (INS1 [1]): 23% | EC50 (INS1 [2]): 1.4 µM

Cc1ccccc1NC(=O)c1nnn(-c2ccccc2F)c1C
%max (INS1 [1]): 40% | EC50 (INS1 [2]): 8 µM

Cc1cccc(NC(=O)c2nnn(-c3ccc(C(C)C)cc3)c2C)c1
%max (INS1 [4]): 35% | EC50 (INS1 [2]): 3.2 µM

CCc1cccc(C)c1NC(=O)c1nnn(-c2ccc(C)cc2)c1C
%max (INS1 [1]): 82%

CCc1ccc(-n2nnc(C(=O)Nc3ccc(C)cc3)c2C)cc1
%max (INS1 [4]): 18%

Cc1c(Cl)cccc1NC(=O)c1nnn(-c2ccccc2Cl)c1C
inhibition [3]: Active | %max (INS1 [7]): 94% | EC50 (INS1 [2]): 3.1 µM

CCc1ccc(-n2nnc(C(=O)Nc3cccc(Cl)c3C)c2C)cc1
%max (INS1 [4]): 88% | EC50 (INS1 [2]): 7.8 µM

CCOc1ccccc1-n1nnc(C(=O)Nc2cccc(Cl)c2C)c1C
%max (INS1 [7]): 52% | EC50 (INS1 [2]): 8.7 µM

CCc1ccc(-n2nnc(C(=O)Nc3cccc(C)c3)c2C)cc1
%max (INS1 [6]): 72% | EC50 (INS1 [2]): 2.1 µM

COc1ccccc1-n1nnc(C(=O)Nc2c(C)cccc2C)c1C
%max (INS1 [4]): 28% | EC50 (INS1 [2]): 0.6 µM

Cc1ccc(-n2nnc(C(=O)Nc3c(C)cccc3C)c2C)cc1
%max (INS1 [7]): 73% | EC50 (INS1 [2]): 1.7 µM

CCOc1ccccc1-n1nnc(C(=O)Nc2c(C)cccc2CC)c1C
%max (INS1 [1]): 50%

Cc1ccccc1NC(=O)c1nnn(-c2ccc(C(C)C)cc2)c1C
%max (INS1 [4]): 54% | EC50 (INS1 [2]): 2.6 µM

CCc1ccc(-n2nnc(C(=O)Nc3cc(C)ccc3C)c2C)cc1
%max (INS1 [4]): 90% | inhibition [9]: Active | EC50 (INS1 [2]): 1.6 µM

Cc1c(Cl)cccc1NC(=O)c1nnn(-c2ccc(F)cc2)c1C
%max (INS1 [7]): 87% | EC50 (INS1 [2]): 8.4 µM

Cc1cccc(C)c1NC(=O)c1nnn(-c2ccccc2Cl)c1C
%max (INS1 [1]): 44% | EC50 (INS1 [2]): 9.1 µM

Cc1ccc(-n2nnc(C(=O)Nc3cccc(Cl)c3C)c2C)cc1
%max (INS1 [4]): 56% | EC50 (INS1 [2]): 2.8 µM

CCc1cccc(C)c1NC(=O)c1nnn(-c2ccc(Cl)cc2)c1C
%max (INS1 [1]): 66%

CCc1cccc(C)c1NC(=O)c1nnn(-c2ccccc2OC)c1C
%max (INS1 [7]): 38% | EC50 (INS1 [2]): 1 µM

COc1ccc(-n2nnc(C(=O)Nc3cccc(Cl)c3C)c2C)cc1
%max (INS1 [7]): 81% | EC50 (INS1 [2]): 5.2 µM

Cc1c(C(=O)Nc2cccc(F)c2)nnn1-c1ccc(C(C)C)cc1
IC50 (HEK293 [5]): 0.013 µM | inhibition (HEK293 [10]): Active | %max (INS1 [6]): 33% | EC50 (INS1 [2]): 1.3 µM

CCc1ccc(-n2nnc(C(=O)Nc3ccc(C(=O)OC)cc3)c2C)cc1
%max (INS1 [4]): 14% | inhibition [8]: inactive

CCc1ccc(-n2nnc(C(=O)Nc3ccc(F)cc3)c2C)cc1
%max (INS1 [4]): 82% | EC50 (INS1 [2]): 2.7 µM

CCCCc1ccc(-n2nnc(C(=O)Nc3ccccc3F)c2C)cc1
%max (INS1 [4]): 30% | EC50 (INS1 [2]): 3.5 µM

CCc1cccc(C)c1NC(=O)c1nnn(-c2ccccc2Cl)c1C
%max (INS1 [1]): 55% | EC50 (INS1 [2]): 2.5 µM

From ChEMBL document CHEMBL3797120, “Identification of 1,2,3-triazole derivatives that protect pancreatic β cells against endoplasmic reticulum stress-mediated dysfunction and death through the inhibition of C/EBP-homologous protein expression” (Bioorg Med Chem, 2016)
